Calls of active or inactive are those of the source. No cut-off for these calls is given here.
What was measured:
[1] = species on record: Bos taurus; experiment: Inhibition of bovine heart mitochondrial NADH oxidase complex I/III/IV assessed as remaining activity at 1 uM by spectrophotometry relative to untreated control
[2] = species on record: Bos taurus; experiment: Inhibition of bovine heart mitochondrial NADH oxidase complex I/III/IV assessed as remaining activity at 5 uM by spectrophotometry relative to untreated control
[3] = species on record: Bos taurus; experiment: Inhibition of bovine heart mitochondrial NADH oxidase complex I/III/IV assessed as remaining activity at 10 uM by spectrophotometry relative to untreated control
[4] = test system: Lymphocyte; experiment: Inhibition of lipid peroxidation in diethyl maleate-treated human lymphocytes obtained from FRDA patient at 100 to 250 nM after 16 hrs using C11-BODIPY581/591 by FACS analysis; assay type: functional, cell-based
Outline: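 FRDA lymphocytes depleted of glutathione with DEM, probed with C11-BODIPY581/591. Green (oxidized) fluorescence read by flow cytometry at 490/510 nm. Median mean fluorescence taken relative to untreated control and converted to % lipid peroxidation scavenging; mean ± SEM, n = 3.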

[5] = test system: Lymphocyte; experiment: Inhibition of ROS generation in diethyl maleate-treated human lymphocytes obtained from FRDA patient compound pretreated at 100 to 500 nM for 16 hrs using DCFH-DA by FACS analysis; assay type: functional, cell-based
Outline: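 FRDA lymphocytes pretreated with compounds at 100, 250 and 500 nM for 16 h, then given DEM for 80 min to raise ROS. Stained with DCFH-DA for 15 min, then DCF fluorescence read by flow cytometry. Reported as % ROS scavenging; mean ± SEM of three experiments run in duplicate.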

[6] = test system: Lymphocyte; experiment: Inhibition of oxidative stress-induced mitochondrial membrane depolarization in diethyl maleate-treated human lymphocytes obtained from FRDA patient assessed as cells with intact mitochondrial membrane potential at 250 nM pretreated for 16 hrs using TMRM by FACS analysis (reference value: 95%); assay type: functional; set-up: scale not given: the % may be the effect or the level left
[7] = test system: Lymphocyte; experiment: Inhibition of oxidative stress-induced mitochondrial membrane depolarization in diethyl maleate-treated human lymphocytes obtained from FRDA patient assessed as cells with intact mitochondrial membrane potential at 100 nM pretreated for 16 hrs using TMRM by FACS analysis (reference value: 95%); assay type: functional; set-up: scale not given: the % may be the effect or the level left
[8] = test system: Lymphocyte; experiment: Inhibition of oxidative stress-induced mitochondrial membrane depolarization in diethyl maleate-treated human lymphocytes obtained from FRDA patient assessed as cells with intact mitochondrial membrane potential at 500 nM pretreated for 16 hrs using TMRM by FACS analysis (reference value: 95%); assay type: functional; set-up: scale not given: the % may be the effect or the level left
[9] = test system: Lymphocyte; experiment: Increase in ATP production in CoQ10-deficient lymphocytes (unknown origin) assessed as cellular ATP level at 5 uM after 48 hrs using luciferin-luciferase reaction by bioluminescence assay relative to control; assay type: functional
Outline: (§1)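 CoQ10-deficient lymphocyte line GM17932 grown in glucose-free RPMI 1640 with 25 mM galactose, 2 mM glutamine and 10% dialyzed FBS, forcing oxidative phosphorylation. Incubated with compounds at 5, 10 or 25 µM for 48 h. Total intracellular ATP measured by luciferin–luciferase reaction, expressed as % of untreated control.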

[10] = test system: Lymphocyte; experiment: Increase in ATP production in CoQ10-deficient lymphocytes (unknown origin) assessed as cellular ATP level at 10 uM after 48 hrs using luciferin-luciferase reaction by bioluminescence assay relative to control; assay type: functional; outline: as §1
[11] = test system: Lymphocyte; experiment: Increase in ATP production in CoQ10-deficient lymphocytes (unknown origin) assessed as cellular ATP level at 25 uM after 48 hrs using luciferin-luciferase reaction by bioluminescence assay relative to control; assay type: functional; outline: as §1
[12] = test system: Lymphocyte; experiment: Cytoprotective activity in human lymphocytes obtained from FRDA patient assessed as viable cells at 0.1 uM after 16 hrs by trypan blue exclusion assay; assay type: functional; details: read-out: Activity
Outline: (§2)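 Lymphocytes from FRDA or Leigh's syndrome patients, grown in RPMI-1640 with 15% fetal calf serum and 2 mM glutamine, kept in log phase. Test agents at 0.1, 0.5 and 2.5 µM; diethyl maleate (DEM) added to deplete glutathione and induce oxidative stress. Viability expressed relative to untreated cells (100%). Values are mean ± SD/SEM as tabulated.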

[13] = test system: Lymphocyte; experiment: Cytoprotective activity in human lymphocytes obtained from FRDA patient assessed as viable cells at 0.5 uM after 16 hrs by trypan blue exclusion assay; assay type: functional; details: read-out: Activity; outline: as §2
[14] = test system: Lymphocyte; experiment: Cytoprotective activity in human lymphocytes obtained from FRDA patient assessed as viable cells at 2.5 uM after 16 hrs by trypan blue exclusion assay; assay type: functional; details: read-out: Activity; outline: as §2
[15] = test system: Lymphocyte; experiment: Cytoprotective activity in human lymphocytes obtained from Leigh's syndrome patient assessed as viable cells at 0.1 uM after 16 hrs by trypan blue exclusion assay; assay type: functional; details: read-out: Activity; outline: as §2
[16] = test system: Lymphocyte; experiment: Cytoprotective activity in human lymphocytes obtained from Leigh's syndrome patient assessed as viable cells at 0.5 uM after 16 hrs by trypan blue exclusion assay; assay type: functional; details: read-out: Activity; outline: as §2
[17] = test system: Lymphocyte; experiment: Cytoprotective activity in human lymphocytes obtained from Leigh's syndrome patient assessed as viable cells at 2.5 uM after 16 hrs by trypan blue exclusion assay; assay type: functional; details: read-out: Activity; outline: as §2
[18] = Metabolic stability in bovine liver microsomes at 25 uM after 30 mins by reverse phase HPLC analysis; assay type: ADME, Bos taurus; details: cattle, read-out: Stability
Outline: (§3)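 Compounds incubated 30 min with activated bovine liver microsomes. Remaining parent compound quantified by reversed-phase HPLC and expressed as % recovered; mean ± SD.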

[19] = species on record: Bos taurus; experiment: Inhibition of bovine heart mitochondrial NADH oxidase complex I/III/IV assessed as remaining activity by spectrophotometry relative to untreated control
[20] = test system: Lymphocyte; experiment: Cytoprotective activity in human lymphocytes obtained from FRDA patient assessed as viable cells after 16 hrs by trypan blue exclusion assay; assay type: functional, cell-based; outline: as §2
[21] = test system: Lymphocyte; experiment: Cytoprotective activity in human lymphocytes obtained from Leigh's syndrome patient assessed as viable cells after 16 hrs by trypan blue exclusion assay; assay type: functional, cell-based; outline: as §2
[22] = test system: Lymphocyte; experiment: Inhibition of oxidative stress-induced mitochondrial membrane depolarization in diethyl maleate-treated human lymphocytes obtained from FRDA patient assessed as cells with intact mitochondrial membrane potential pretreated for 16 hrs using TMRM by FACS analysis; assay type: functional, cell-based
[23] = Drug metabolism in bovine liver microsomes at 25 uM after 30 mins by reverse phase HPLC analysis; assay type: ADME, Bos taurus; details: cattle, read-out: Drug metabolism; outline: as §3

Row | Compound | Activity [1] [%] | Activity [2] [%] | Activity [3] [%] | inhibition [4] | inhibition [5] | Activity [6] [%] | Activity [7] [%] | Activity [8] [%] | Activity [9] [%] | Activity [10] [%] | Activity [11] [%] | viability at 0.1 µM [12] [%] | viability at 0.5 µM [13] [%] | viability at 2.5 µM [14] [%] | viability at 0.1 µM [15] [%] | viability at 0.5 µM [16] [%] | viability at 2.5 µM [17] [%] | inhibition [19] | Activity [20] | Activity [21] | other results
1 | CCCCCCCCCCCCCCCCCCCc1c(C)c(N(C)C)nc(C)c1O | 98 | 83 | 81 | inactive | inactive | 42 | 23 | 64 | 106 | 103 | 86 | 20 | 50 | 87 | 8 | 8 | 87 | Dose-dependent effect | Dose-dependent effect | Dose-dependent effect | remaining at 0.5 h, 25 µM [18]: 50%
2 | CCCCCCCCCCCCCCCCCCCc1nc(N(C)C)c(C)c(C)c1O | 93 | 88 | 85 | inactive | inactive | 44 | 24 | 65 | 102 | 102 | 99 | 17 | 38 | 76 | 4 | 7 | 66 | Dose-dependent effect | Dose-dependent effect | Dose-dependent effect | remaining at 0.5 h, 25 µM [18]: 50%
3 | CCCCCCCCCCc1c(C)c(N(C)C)nc(C)c1O | 49 | 35 | 8 | Active | Active | 78 | 60 | 89 | 87 | 40 | 2 | 34 | 84 | 86 | 19 | 87 | 86 | Dose-dependent effect | Dose-dependent effect | Dose-dependent effect | inhibition [22]: Dose-dependent effect; remaining at 0.5 h, 25 µM [18]: 70%
4 | CCCCCCCCCCCCCCCCc1nc(N2CCC2)c(C)c(C)c1O | 93 | 94 | 95 | Active | Active | 68 | 54 | 85 | 92 | 70 | 38 | 54 | 70 | 87 | 13 | 82 | 81 | Dose-dependent effect | Dose-dependent effect | Dose-dependent effect | remaining at 0.5 h, 25 µM [18]: 95%
5 | CCCCCCCCCCCCCCCCc1c(C)c(N2CCC2)nc(C)c1O | 95 | 89 | 79 | Active | Active | 72 | 55 | 89 | 98 | 76 | 50 | 58 | 79 | 92 | 18 | 95 | 92 | Dose-dependent effect | Dose-dependent effect | Dose-dependent effect | remaining at 0.5 h, 25 µM [18]: 95%
6 | Cc1c(N(C)C)nc(CCCCCCCCCCO)c(O)c1C | 27 | 9 | 6 | inactive | inactive | 36 | 24 | 50 | 50 | 20 | 3 | 17 | 28 | 87 | 20 | 36 | 74 | Dose-dependent effect | Dose-dependent effect | Dose-dependent effect | metabolised at 0.5 h, 25 µM [23]: 60%
